Experiments:
[1] = Octanol-phosphate buffer partition coefficient, log D of the compound at pH 7.4 by Shake flask method; format: physicochemical
Method in brief: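 [11C]-labelled compound (about 200 000 cpm) in n-octanol and 0.1 M PBS pH 7.4, vortexed 3 min at rt and centrifuged; weighed aliquots of each phase γ-counted, with the organic layer repartitioned until stable. log D = log(cpm/g octanol ÷ cpm/g PBS); triplicate.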

[2] = Ratio of flux ratio in pig LLC cells expressing MDR1 to flux ratio on pig LLC-PK1 cells; format: ADME, cell-based, Sus scrofa
Method in brief: (§1)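 LLC-PK1 and LLC-MDR1 monolayers, 5 days post-seeding, preincubated 2 h at 37 °C in HBSS/10 mM HEPES. Compound added apically or basally, 2 h at 37 °C; opposite side assayed by LC-MS. Papp = Q/t/C0/A; FR = Papp(b→a)/Papp(a→b); corrected FR = FR(LLC-MDR1)/FR(LLC-PK1).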

LLC-PK1 = experiment: Flux ratio of permeability from apical to basolateral to basolateral to apical side in pig LLC-PK1 cells after 2 hrs; format: ADME, cell-based, Sus scrofa; details: llc-pk1, 2 h; method in brief: as §1
[3] = Flux ratio of permeability from apical to basolateral to basolateral to apical side in pig LLC cells expressing MDR1 after 2 hrs; format: ADME, cell-based, Sus scrofa; method in brief: as §1
Orexin receptor type 2 = target: T1, Orexin receptor type 2 (Homo sapiens, UniProt O43614); experiment: Displacement of [125I]-orexin-A from human OX2 receptor expressed in CHO cells after 30 mins by liquid scintillation counting analysis; format: cell-based
T1 sequence (O43614 whole entry): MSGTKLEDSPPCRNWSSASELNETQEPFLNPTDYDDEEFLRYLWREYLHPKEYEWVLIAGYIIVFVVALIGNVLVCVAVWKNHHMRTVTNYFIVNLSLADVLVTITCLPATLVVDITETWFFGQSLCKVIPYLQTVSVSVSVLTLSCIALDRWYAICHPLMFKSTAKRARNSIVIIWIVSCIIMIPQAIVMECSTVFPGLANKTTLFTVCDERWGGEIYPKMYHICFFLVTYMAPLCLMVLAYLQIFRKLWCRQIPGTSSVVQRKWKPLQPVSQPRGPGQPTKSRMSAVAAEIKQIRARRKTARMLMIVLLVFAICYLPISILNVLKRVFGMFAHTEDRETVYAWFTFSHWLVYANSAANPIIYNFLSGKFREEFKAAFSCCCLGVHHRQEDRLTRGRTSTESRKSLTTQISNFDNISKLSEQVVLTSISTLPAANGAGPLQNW
Method in brief: (§2)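 CHO membranes expressing human OX1R or OX2R (5 μg protein) incubated 30 min at rt with compound and [125I]-orexin A (2 nM stock) in HEPES buffer pH 7.5 with MgCl2, CaCl2, BSA. Nonspecific binding with 10 μM orexin A. Wells washed with HEPES/525 mM NaCl and DPM counted. % inhibition from test, control and nonspecific counts; mean of three wells.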

[4] = target: T2, Orexin/Hypocretin receptor type 1 (Homo sapiens, UniProt O43613); experiment: Displacement of [125I]-orexin-A from human OX1 receptor expressed in CHO cells after 30 mins by liquid scintillation counting analysis; format: cell-based; method in brief: as §2
T2 sequence (O43613 whole entry): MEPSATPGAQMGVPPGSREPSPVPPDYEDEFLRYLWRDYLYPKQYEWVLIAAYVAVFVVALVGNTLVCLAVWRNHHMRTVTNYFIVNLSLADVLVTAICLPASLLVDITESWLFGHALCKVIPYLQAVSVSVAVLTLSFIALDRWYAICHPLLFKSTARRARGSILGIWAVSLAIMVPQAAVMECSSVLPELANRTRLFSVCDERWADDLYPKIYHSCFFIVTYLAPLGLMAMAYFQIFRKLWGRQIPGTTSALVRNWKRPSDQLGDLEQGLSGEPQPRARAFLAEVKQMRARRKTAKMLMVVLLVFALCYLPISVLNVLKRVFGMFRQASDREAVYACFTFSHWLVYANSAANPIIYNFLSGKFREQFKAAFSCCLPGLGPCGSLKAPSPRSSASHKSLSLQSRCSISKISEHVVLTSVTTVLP

Cerebellum = experiment: Drug uptake in P-gp-knockout rat cerebellum at 78.7 to 189.8 MBq, iv after 90 mins by PET analysis in presence of 10 mg/kg, po unlabeled compound; format: ADME, organism-based; design: dose 10 mg/kg, route oral; details: in vivo, 1.5 h
Method in brief: (§3)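 Male Mdr1a-knockout rats (410−500 g) under 1.5% isoflurane at 37 °C; [11C] tracer 78.7−189.8 MBq by tail vein. 90 min list-mode microPET scan with filtered back-projection; ROIs drawn on MRI template; decay-corrected %ID/mL, n = 3. Blocking: unlabeled compound 10 mg/kg po in 5% DMSO/10% cremophor in 10 mM HCl, given 1 h before tracer.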

Thalamus = experiment: Drug uptake in P-gp-knockout rat thalamus at 78.7 to 189.8 MBq, iv after 90 mins by PET analysis; format: ADME, organism-based; details: in vivo, 1.5 h; method in brief: as §3
Hippocampus = experiment: Drug uptake in P-gp-knockout rat hippocampus at 78.7 to 189.8 MBq, iv after 90 mins by PET analysis; format: ADME, organism-based; details: in vivo, 1.5 h; method in brief: as §3
[5] = Drug uptake in P-gp-knockout rat neocortex at 78.7 to 189.8 MBq, iv after 90 mins by PET analysis; format: ADME, organism-based; details: in vivo, 1.5 h; method in brief: as §3

SMILES | logD [1] | Ratio [2] | Ratio (LLC-PK1) | Ratio [3] | Ki (Orexin receptor type 2) [nM] | Ki [4] [nM] | Drug uptake (Cerebellum) | Drug uptake (Thalamus) | Drug uptake (Hippocampus) | Drug uptake [5]
Cc1ncc(OC[C@@]2(c3cccc(F)c3)C[C@H]2C(=O)Nc2ccc(F)c(O[11CH3])n2)c(C)n1 | 3.6 |  |  |  |  |  |  |  |  | 
COc1ccc([C@]2(COc3cnc(C)nc3C)C[C@H]2C(=O)Nc2ccc(F)cn2)cc1F | 3.32 | 1.55 | 0.8 | 1.24 | 7 | 30 |  |  |  | 
COCc1nc(C)ncc1OC[C@@]1(c2ccccc2)C[C@H]1C(=O)Nc1ccc(F)cn1 |  | 2.03 | 0.97 | 1.97 | 1 | 9 |  |  |  | 
Cc1ncc(OC[C@@]2(c3cccc(F)c3)C[C@H]2C(=O)Nc2cc(O[11CH3])c(F)cn2)c(C)n1 | 2.93 |  |  |  |  |  | Not Active | Active | Active | Active

From ChEMBL document CHEMBL2424641, “Synthesis and evaluation of novel radioligands for positron emission tomography imaging of the orexin-2 receptor” (J Med Chem, 2013)
